Experimental data as given in ChEMBL document CHEMBL2021854, “2-Aminopyrimidine based 4-aminoquinoline anti-plasmodial agents. Synthesis, biological activity, structure-activity relationship and mode of action studies” (Eur J Med Chem, 2012).

What was measured:
[1] = test system: Human immunodeficiency virus 2; experiment: Antiviral activity against HIV2 infected in human CEM cells assessed as inhibition of virus-induced cytopathic effect after 4 days; type: functional, organism-based; conditions: Human immunodeficiency virus 2, CCRF-CEM, 96 h
Summary of the method: (§1)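 CEM T-lymphocytes (~3 × 10^5 cells/ml) were infected with HIV-1 IIIB or HIV-2 ROD at ~100 CCID50, then immediately plated with a range of compound concentrations. Giant cell formation was scored microscopically after 4 days at 37 °C. Cytostatic activity was tested in parallel in uninfected CEM cells.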

Human betaherpesvirus 5 [2] = experiment: Antiviral activity against Human cytomegalovirus Davis infected in HEL cells assessed as inhibition of virus plaque formation after 4 days; type: functional, organism-based; conditions: Human betaherpesvirus 5, Davis, 96 h
[3] = test system: Feline infectious peritonitis virus; experiment: Antiviral activity against FIPV infected in cat CRFK cells assessed as inhibition of virus-induced cytopathic effect after 4 days by colorimetric formazan-based MTS assay; type: functional, cell-based; conditions: Alphacoronavirus 1, CRFK, 96 h
[4] = test system: Vesicular stomatitis virus; experiment: Antiviral activity against Vesicular stomatitis virus infected in HEL cells assessed as inhibition of virus-induced cytopathogenicity after 4 days; type: functional, organism-based; conditions: 96 h
Summary of the method: (§2)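 Confluent HEL or HeLa monolayers infected with 100 CCID50 of virus in the presence of varying compound concentrations.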

[5] = test system: Vesicular stomatitis virus; experiment: Antiviral activity against Vesicular stomatitis virus infected in HeLa cells assessed as inhibition of virus-induced cytopathogenicity after 4 days; type: functional, organism-based; conditions: 96 h; summary of the method: as §2
[6] = Cytotoxicity against MDCK cells assessed as minimum compound concentration required to causes microscopically detectable alteration of normal cell morphology; type: cell-based, Canis lupus familiaris; conditions: dog
Summary of the method: (§3)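 Confluent, non-proliferating cell cultures were exposed to the compounds. The endpoint was the minimum concentration producing a microscopically detectable alteration of normal cell morphology.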

Coxsackievirus B4 [7] = experiment: Antiviral activity against Coxsackie virus B4 infected in african green monkey Vero cells assessed as inhibition of virus-induced cytopathogenicity after 4 days; type: functional, organism-based; conditions: Enterovirus B, 96 h
Summary of the method: (§4)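 Confluent HEL, Vero or HeLa monolayers were inoculated with 100 CCID50 of virus in the presence of varying concentrations of compound. Cytopathicity was scored when it reached completion in untreated, virus-infected control cultures.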

Human alphaherpesvirus 3 [8] = experiment: Antiviral activity against […] expressing thymidine kinase infected in HEL cells assessed as reduction of virus plaque formation after 4 days; type: functional, cell-based; conditions: Human alphaherpesvirus 3, strain Oka vaccine, 96 h
Influenza A virus [9] = experiment: Antiviral activity against Influenza A virus H3N2 infected in MDCK cells assessed as reduction visual scoring of virus-induced cytopathogenicity after 4 days; type: functional, organism-based; conditions: 96 h
Summary of the method: (§5)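 MDCK monolayers infected with 100 CCID50 of influenza A (H1N1 or H3N2) or influenza B, with varying compound concentrations. Cytopathicity read when untreated infected controls reached complete CPE.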

Influenza A virus [10] = experiment: Antiviral activity against Influenza A virus H1N1 infected in MDCK cells assessed as reduction visual scoring of virus-induced cytopathogenicity after 4 days; type: functional, organism-based; conditions: 96 h; summary of the method: as §5
MDCK = experiment: Cytotoxicity against MDCK cells assessed as cell viability by colorimetric formazan-based MTS assay; design: species or system Canis lupus familiaris; conditions: dog, mdck
Summary of the method: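 Cytotoxicity on MDCK cells; 50% cytotoxic concentration from cell viability measured by colorimetric formazan-based MTS assay.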

Influenza B virus [11] = experiment: Antiviral activity against Influenza B virus infected in MDCK cells assessed as reduction visual scoring of virus-induced cytopathogenicity after 4 days; type: functional, organism-based; conditions: 96 h; summary of the method: as §5
Human respirovirus 3 = experiment: Antiviral activity against Parainfluenza-3 virus infected in african green monkey Vero cells assessed as inhibition of virus-induced cytopathogenicity after 4 days; type: functional, organism-based; conditions: Human respirovirus 3, Vero, 96 h; summary of the method: as §4
[12] = Cytotoxicity against human HEL cells assessed as minimum compound concentration required to causes microscopically detectable alteration of normal cell morphology; type: cell-based; summary of the method: as §3
Plasmodium falciparum [13] = experiment: Resistant factor, ratio of IC50 for chloroquine-resistant Plasmodium falciparum K1 to IC50 for chloroquine-sensitive Plasmodium falciparum 3D7; type: functional
Summary of the method: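 Resistance factor computed as IC50 against K1 divided by IC50 against 3D7, both from the [3H]hypoxanthine incorporation assay.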

Plasmodium falciparum [14] = experiment: Antiplasmodial activity chloroquine-sensitive Plasmodium falciparum 3D7 infected in human A+ erythrocytes assessed as inhibition of [3H]-hypoxanthine incorporation after 24 hrs by scintillation counting; type: functional, organism-based
[15] = test system: Mammalian orthoreovirus 1; experiment: Antiviral activity against Reovirus-1 infected in african green monkey Vero cells assessed as inhibition of virus-induced cytopathogenicity after 4 days; type: functional, organism-based; conditions: Mammalian orthoreovirus 1, Vero, 96 h; summary of the method: as §4
Plasmodium falciparum [16] = experiment: Antiplasmodial activity chloroquine-resistant Plasmodium falciparum K1 infected in human A+ erythrocytes assessed as inhibition of [3H]-hypoxanthine incorporation after 24 hrs by scintillation counting; type: functional, organism-based
Influenza A virus [17] = experiment: Antiviral activity against Influenza A virus H1N1 infected in MDCK cells assessed as inhibition of virus-induced cytopathogenicity after 4 days by colorimetric formazan-based MTS assay; type: functional, organism-based; conditions: 96 h
[18] = Cytotoxicity against cat CRFK cells assessed as cell viability by colorimetric formazan-based MTS assay; design: species or system Felis catus; conditions: crfk
Human alphaherpesvirus 2 = experiment: Antiviral activity against HSV2 G infected in HEL cells assessed as inhibition of virus-induced cytopathogenicity after 4 days; type: functional, organism-based; conditions: Human alphaherpesvirus 2, strain G, 96 h; summary of the method: as §4
Coxsackievirus B4 [19] = experiment: Antiviral activity against Coxsackie virus B4 infected in human HeLa cells assessed as inhibition of virus-induced cytopathogenicity after 4 days; type: functional, organism-based; conditions: Enterovirus B, 96 h; summary of the method: as §4
Punta Toro virus = experiment: Antiviral activity against Punta Toro virus infected in african green monkey Vero cells assessed as inhibition of virus-induced cytopathogenicity after 4 days; type: functional, organism-based; conditions: 96 h; summary of the method: as §4
Human alphaherpesvirus 1 [20] = experiment: Antiviral activity against thymidine kinase-deficient acyclovir-resistant HSV1 KOS infected in HEL cells assessed as inhibition of virus-induced cytopathogenicity after 4 days; type: functional, organism-based; conditions: Human alphaherpesvirus 1, KOS, 96 h; summary of the method: as §2
[21] = Cytotoxicity against african green monkey Vero cells assessed as minimum compound concentration required to causes microscopically detectable alteration of normal cell morphology; type: cell-based; conditions: chlorocebus sabaeus; summary of the method: as §3
[22] = test system: Human immunodeficiency virus 1; experiment: Antiviral activity against HIV1 infected in human CEM cells assessed as inhibition of virus-induced cytopathic effect after 4 days; type: functional, organism-based; conditions: Human immunodeficiency virus 1, CCRF-CEM, 96 h; summary of the method: as §1
[23] = Inhibition of beta-hematin formation assessed as Ferriprotoporphyrin IX biomineralisation at 1 mg/ml after 24 hrs; type: functional
Summary of the method: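 Hemin chloride (0.5 mg/ml in DMSO) mixed with 0.5 M sodium acetate buffer pH 4.4 and drug or solvent control, incubated 37 °C for 24 h. Pellet washed with DMSO to remove unreacted hemin, dissolved in 0.1 N NaOH, absorbance read at 405 nm; percent inhibition relative to control. Highest concentration tested 1 mg/ml.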

[24] = Selectivity index, ratio of CC50 for MDCK cells to IC50 for chloroquine-resistant Plasmodium falciparum K1; type: functional
Summary of the method: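 Selectivity index computed as MTS-based CC50 on MDCK cells divided by IC50 against P. falciparum K1.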

Sindbis virus = experiment: Antiviral activity against Sindbis virus infected in african green monkey Vero cells assessed as inhibition of virus-induced cytopathogenicity after 4 days; type: functional, organism-based; conditions: 96 h; summary of the method: as §4
Human alphaherpesvirus 3 [25] = experiment: Antiviral activity against thymidine kinase-deficient […] infected in HEL cells assessed as reduction of virus plaque formation after 4 days; type: functional, organism-based; conditions: Human alphaherpesvirus 3, 07-1, HEL, 96 h
Influenza A virus [26] = experiment: Antiviral activity against Influenza A virus H3N2 infected in MDCK cells assessed as inhibition of virus-induced cytopathogenicity after 4 days by colorimetric formazan-based MTS assay; type: functional, organism-based; conditions: 96 h
[27] = test system: Respiratory syncytial virus; experiment: Antiviral activity against Respiratory syncytial virus infected in human HeLa cells assessed as inhibition of virus-induced cytopathogenicity after 4 days; type: functional, organism-based; conditions: 96 h; summary of the method: as §4
Felid alphaherpesvirus 1 = experiment: Antiviral activity against Feline herpesvirus infected in cat CRFK cells assessed as inhibition of virus-induced cytopathic effect after 4 days by colorimetric formazan-based MTS assay; type: functional, organism-based; conditions: Felid alphaherpesvirus 1, CRFK, 96 h
[28] = Cytotoxicity against human HeLa cells assessed as minimum compound concentration required to causes microscopically detectable alteration of normal cell morphology; type: cell-based; summary of the method: as §3
Influenza B virus [29] = experiment: Antiviral activity against Influenza B virus infected in MDCK cells assessed as inhibition of virus-induced cytopathogenicity after 4 days by colorimetric formazan-based MTS assay; type: functional, organism-based; conditions: 96 h
Human betaherpesvirus 5 [30] = experiment: Antiviral activity against Cytomegalovirus AD-169 infected in HEL cells assessed as inhibition of virus plaque formation after 4 days; type: functional, organism-based; conditions: Human betaherpesvirus 5, AD169, HEL, 96 h
Human alphaherpesvirus 1 [31] = experiment: Antiviral activity against HSV1 KOS infected in HEL cells assessed as inhibition of virus-induced cytopathogenicity after 4 days; type: functional, organism-based; conditions: Human alphaherpesvirus 1, KOS, 96 h; summary of the method: as §2
HeLa = experiment: Cytotoxicity against human HeLa cells assessed as cell viability by colorimetric formazan-based MTS assay
[32] = Inhibition of beta-hematin formation assessed as Ferriprotoporphyrin IX biomineralisation after 24 hrs; type: functional
Summary of the method: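 Hemin (0.5 mg/ml in DMSO) was mixed with 0.5 M sodium acetate pH 4.4 and compound, then incubated for 24 h at 37 °C. The pellet was washed with DMSO to remove unreacted hemin and dissolved in 0.1 N NaOH, with A405 read. Percent inhibition was taken versus solvent control, and IC50 by curve fitting.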

| SMILES | EC50 [1] | EC50 (Human betaherpesvirus 5 [2]) | EC50 [3] | EC50 [4] | EC50 [5] | MCC [6] | EC50 (Coxsackievirus B4 [7]) | EC50 (Human alphaherpesvirus 3 [8]) | EC50 (Influenza A virus [9]) | EC50 (Influenza A virus [10]) | CC50 (MDCK) | EC50 (Influenza B virus [11]) | EC50 (Human respirovirus 3) | MCC [12] | Ratio IC50 (Plasmodium falciparum [13]) | IC50 (Plasmodium falciparum [14]) | EC50 [15] | IC50 (Plasmodium falciparum [16]) | EC50 (Influenza A virus [17]) | CC50 [18] | further results |
| --- | --- | --- | --- | --- | --- | --- | --- | --- | --- | --- | --- | --- | --- | --- | --- | --- | --- | --- | --- | --- | --- |
| Cc1nc(NCCCNc2ccnc3cc(Cl)ccc23)nc(-c2cccc([N+](=O)[O-])c2)c1C(=O)OC(C)C | > 10 µM | > 4 µM | > 4 µM | > 4 µM | > 4 µM | 800 nM | > 20 µM | 4 µM | > 0.16 µM | > 0.16 µM | 0.5 µM | > 0.16 µM | > 20 µM | 20 µM | 0.385 | 0.599 µM | > 20 µM | 0.231 µM | > 0.16 µM | 7.7 µM | EC50 (Human alphaherpesvirus 2): > 4 µM; EC50 (Coxsackievirus B4 [19]): > 4 µM; EC50 (Punta Toro virus): > 20 µM; EC50 (Human alphaherpesvirus 1 [20]): > 4 µM; MCC [21]: 100 µM; EC50 [22]: > 2 µM; inhibition [23]: 79%; Ratio CC50/IC50 [24]: 2.1; EC50 (Sindbis virus): > 20 µM; EC50 (Human alphaherpesvirus 3 [25]): > 4 µM; EC50 (Influenza A virus [26]): > 0.16 µM; EC50 [27]: > 4 µM; EC50 (Felid alphaherpesvirus 1): > 4 µM; MCC [28]: 20 µM; EC50 (Influenza B virus [29]): > 0.16 µM; EC50 (Human betaherpesvirus 5 [30]): > 4 µM; EC50 (Human alphaherpesvirus 1 [31]): > 4 µM; CC50 (HeLa): 1.04 µM |
| CCN(CC)CCCC(C)Nc1ccnc2cc(Cl)ccc12 (configuration not stated) [CHLOROQUINE] | – | – | – | – | – | – | – | – | – | – | – | – | – | – | – | – | – | – | – | – | IC50 [32]: 18 µM |
| CCOC(=O)c1c(C)nc(NCCCCNc2ccnc3cc(Cl)ccc23)nc1C | > 2 µM | 5.23 µM | > 4 µM | > 100 µM | > 20 µM | 4000 nM | > 20 µM | 9.26 µM | > 0.8 µM | > 0.8 µM | 0.8 µM | > 0.8 µM | > 20 µM | > 20 µM | 39.422 | 0.0421 µM | > 20 µM | 1.66 µM | > 0.8 µM | 14.5 µM | EC50 (Human alphaherpesvirus 2): > 20 µM; EC50 (Coxsackievirus B4 [19]): > 20 µM; EC50 (Punta Toro virus): > 20 µM; EC50 (Human alphaherpesvirus 1 [20]): > 100 µM; MCC [21]: 100 µM; EC50 [22]: > 2 µM; inhibition [23]: 100%; Ratio CC50/IC50 [24]: 0.48; EC50 (Sindbis virus): > 20 µM; EC50 (Human alphaherpesvirus 3 [25]): > 20 µM; EC50 (Influenza A virus [26]): > 0.8 µM; EC50 [27]: > 20 µM; EC50 (Felid alphaherpesvirus 1): > 4 µM; MCC [28]: ≥ 20 µM; EC50 (Influenza B virus [29]): > 0.8 µM; EC50 (Human betaherpesvirus 5 [30]): > 4 µM; EC50 (Human alphaherpesvirus 1 [31]): > 100 µM; CC50 (HeLa): 6.07 µM |
